Most compounds without a hit are left out; they make up all but 4.9% or so of the library.
FLuc inhib CS – firefly luciferase enzyme inhibitors, primary screen, artefact control for luciferase-based inhibitor screens, biochemical, luminescence, ATPLite; 10 min; inhibition, % at 10 µM; actives 1.5% (n = 200,000); AID 1006, 2008;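 active = inhibition above about 50% when tested at 10 µM, limit read from the data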
Target sequence (P08659 whole entry, looked up): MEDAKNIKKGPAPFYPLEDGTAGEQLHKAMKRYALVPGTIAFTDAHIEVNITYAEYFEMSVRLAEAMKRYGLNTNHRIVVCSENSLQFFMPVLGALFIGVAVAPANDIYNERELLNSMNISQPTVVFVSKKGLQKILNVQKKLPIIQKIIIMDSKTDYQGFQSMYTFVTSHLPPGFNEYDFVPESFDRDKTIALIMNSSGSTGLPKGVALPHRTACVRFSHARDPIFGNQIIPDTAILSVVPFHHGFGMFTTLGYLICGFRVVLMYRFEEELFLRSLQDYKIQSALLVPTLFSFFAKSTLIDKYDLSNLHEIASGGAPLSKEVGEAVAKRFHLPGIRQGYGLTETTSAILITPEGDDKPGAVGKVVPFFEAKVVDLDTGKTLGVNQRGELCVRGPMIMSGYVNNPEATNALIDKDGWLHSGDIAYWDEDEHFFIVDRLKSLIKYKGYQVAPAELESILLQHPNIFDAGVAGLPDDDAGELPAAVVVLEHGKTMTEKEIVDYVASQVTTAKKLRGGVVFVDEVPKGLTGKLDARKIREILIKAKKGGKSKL
STAT1 act-1 – STAT1 signaling activators, primary screen, cell-based, HTS, luciferase reporter | actives 2.6% (n = 200,000) | activation (% of control), % at 5.5 µM | AID 932, 2007 | NIH 3T3 STAT1-luciferase reporter, IFN-gamma, luminescence; 100% = IFN-gamma alone, no compound;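 active = activation above the screen-wide mean activation plus 3 SD, cut at about 130% in these data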
STAT3 act-1 – IL-6 driven STAT3 reporter potentiators, primary screen, U3A cells, luciferase, luminescence, MLSCN library. actives 0.91% (n = 190,000). activation (% of control), % at 5.6 µM. AID 871, 2007. IL-6 STAT3-luciferase reporter; 100% = signal with IL-6 EC80 alone;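 active = activation above the screen-wide mean of compound activation plus 3 SD, cut at about 130% in these data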
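system = STAT3-luciferase reporter U3A cells | reagent = IL-6 stimulus at 33 ng/mL final | timing = 1 h compound pre-exposure, 6 h IL-6 stimulation, 37 °C | measured by = luminescence | evaluation = % activation versus median of IL-6-stimulated wells | control set = IL-6-only wells as 100% reference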
STAT1 blocker – STAT1 signaling inhibitors, primary screen, cell-based, HTS, luciferase reporter. NIH 3T3 STAT1-luciferase reporter, IFN-gamma, luminescence. actives 0.35% (n = 200,000). inhibition, % at 5.5 µM;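 active = inhibition above a set limit, the mean inhibition across all tested compounds plus 3 SD, cut at about 34% in these data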
FLuc stim CS – FLuc activators, initial screening, artefact control for FLuc-dependent activation tests, biochemical, ATPlite luminescence; Luciferin 4-monooxygenase (Photinus pyralis), P08659; ATPlite luciferase biochemical, 10 min; 0 = ATP-free wells, 1 = DMSO control; activation factor at 10 µM; AID 1027, 2008; 200,000 tested, under 10 active;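 active = luciferase activation factor, scaled between plate controls, of at least 2 with compound at 10 µM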
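Assay system: Luciferase/luciferin reagent mix; Medium: PBS as buffer for the ATP substrate; Dosing: test compounds dosed from 2 mM stocks in 100% DMSO; Times: 10 min, room temperature; Signal: luminescence from luciferase reaction; Read-out: luciferase activation; Controls: No-ATP low control, compound-free enzyme-plus-ATP high control.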
STAT3 inh – IL-6 driven STAT3 reporter inhibitors, primary screen, U3A cells, luciferase, luminescence, MLSCN library. IL-6 STAT3-luciferase reporter; host cell line lacks STAT1. inhibition, % at 5.5 µM. actives 0.89% (n = 190,000);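 active = inhibition above the mean inhibition across all screened compounds plus 3 SD, cut at about 44% in these data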
STAT3 act-2 – STAT3 reporter potentiators, retest of hits, confirmation, U3A cells, luciferase, luminescence. shares compounds with STAT3 act-1. potentiation (% of control), % at 5.7 µM. actives 64% (n = 1,200). IL-6 potentiation; U3A cells lack STAT1; 100 means same as IL-6 alone. AID 1267, 2008;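 active = percent activation of the STAT3 luciferase reporter above a set limit taken from the earlier primary screen, cut at about 130% in these data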
NFkB act 2 – NF-kB reporter activators in human cells, counter-screen for STAT3 activator project. actives 11% (n = 1,200). activation (% of control), % at 5.7 µM. shares compounds with STAT3 act-1. NF-kappaB reporter activation. AID 1309, 2008; in the data active = activation above about 120%;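 note: reporter induced by TNF-alpha stimulation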
STAT1 act-2 – STAT1 reporter activators, IFN-gamma induced, counter-screen for STAT3 activator project, cell-based, NIH 3T3, luciferase luminescence | NIH 3T3 STAT1-luciferase reporter | activation (% of control), % at 5.7 µM | actives 13% (n = 1,200) | shares compounds with STAT3 act-1 | AID 1318, 2008;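 active = activation above the solvent-only control well mean plus 3 SD, set per screening run, cut at about 120% in these data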
A number is an active result; i = inactive; nt = no result given.

SMILES | FLuc inhib CS | STAT1 act-1 | STAT3 act-1 | STAT1 blocker | FLuc stim CS | STAT3 inh | STAT3 act-2 | NFkB act 2 | STAT1 act-2
CC(C)CCN1CCN(Cc2ccc(N3CCNC3=O)cc2)CC1CCO (stereo not given) | i | i | i | i | i | i | nt | nt | nt
CCOC(=O)c1c(C)oc2c1c1c(c3ccccc32)OCN(Cc2ccccn2)C1 | i | i | 150 | i | i | i | i | i | i
Cc1sc2nc(CSCC(=O)N(CCC#N)c3ccccc3)[nH]c(=O)c2c1C | i | i | i | i | i | i | nt | nt | nt
Cc1cc2ccccc2n1CCNC(=O)c1ccc(Br)o1 | i | i | nt | i | i | nt | nt | nt | nt
COc1ccc(/C=N/Nc2nonc2N)cc1 | i | i | i | i | i | i | nt | nt | nt
Fc1cccc(-c2nnn3c2nc(Cl)c2ccccc23)c1 | i | i | 165 | i | i | i | 183 | i | i
O=C(Nc1ccccc1)Nc1cccc(Cl)c1 | i | i | i | i | i | i | nt | nt | nt
Cc1ccc(-c2nnn3c2nc(Cl)c2ccccc23)cc1 | i | i | 147 | i | i | i | 145 | i | i
Cc1ccc(-n2cc(S(=O)(=O)c3ccc(C)cc3)[nH]c2=O)cc1 | i | i | i | i | i | i | nt | nt | nt
COc1ccc(C(=O)OCCNC(=O)c2ccncc2)cc1OC | i | i | i | i | i | i | nt | nt | nt
CCOC(=O)N1CCN(C(=O)c2cc3c(s2)-c2ccccc2OC3)CC1 | i | i | i | i | i | i | nt | nt | nt
CCn1c(=NC(=O)c2ccco2)sc2cccc(F)c21 | i | i | 144 | i | i | i | i | i | 125
COc1ccc(OC)c2c1sc(=NC(=O)c1ccco1)n2C | i | i | 166 | i | i | i | 139 | i | i
NS(=O)(=O)c1ccc(CCNC(=O)/C=C/c2cccc([N+](=O)[O-])c2)cc1 | i | i | i | i | i | i | nt | nt | nt
CCC1=NN=C(c2ccc(F)cc2)C(c2c[nH]c3ccccc23)N1O (stereo not given) | i | i | 163 | i | i | i | 159 | i | i
CCOC(=O)c1ccccc1Nc1cn(C(C)=O)c2ccccc12 | i | i | 149 | i | i | i | 156 | i | i
c1ccc2c(c1)[nH]c1nc3nncn3nc12 | i | i | i | i | i | i | nt | nt | nt
CC1=C(CC(=O)c2ccccc2)C(=O)c2ccccc2C1=O | i | i | 138 | i | i | i | 143 | i | i
CN(c1ccccc1C(=O)O)S(C)(=O)=O | i | i | i | i | i | i | nt | nt | nt
CC(=O)n1cc(Nc2ccccc2C(=O)O)c2ccccc21 | i | i | 156 | i | i | i | 162 | i | i
Cn1c(O)c(N=Nc2ccc(F)cc2)c2ccccc21 | i | i | 152 | i | i | i | 165 | i | i
CC(C)CCNC(=O)c1cccc(C(=O)NCCC(C)C)c1 | i | i | i | i | i | i | nt | nt | nt
COc1cc2cc(/C=C/C(=O)c3ccco3)c(Cl)nc2cc1OC | i | i | 139 | i | i | i | i | i | i
O=C(CN1C(=O)/C(=C/c2c(F)cccc2Cl)Oc2ccccc21)NCc1ccco1 | i | i | 154 | i | i | i | 187 | i | i
Cc1ccc(N2C(=O)CC(c3c[nH]c4ccccc34)C2=O)cc1 (stereo not given) | i | i | i | i | i | i | nt | nt | nt
SMILES | FLuc inhib CS | STAT1 act-1 | STAT3 act-1 | STAT1 blocker | FLuc stim CS | STAT3 inh | STAT3 act-2 | NFkB act 2 | STAT1 act-2
Cc1ccccc1-c1cc2c(nn1)-c1ccccc1C2=O | 77 | i | 145 | i | i | i | 141 | i | i
COc1ccc2c(c1)C1CC(C)(NC(=O)C1S(=O)(=O)c1ccc(F)cc1)O2 (stereo not given) | i | i | i | i | i | i | nt | nt | nt
Cn1c2ccc(Cl)cc2c2nc3ccccc3nc21 | i | i | 173 | i | i | i | 173 | i | 131
COCc1ccc(CN2CCc3c([nH]c4ccccc34)C2C(C)(C)C)o1 (stereo not given) | i | i | 140 | i | i | i | 141 | i | i
COc1ccc(NC(=S)Nc2ccc(S(N)(=O)=O)cc2)c(OC)c1 | i | i | 136 | i | i | i | i | i | i
Cc1ccc(CC(=O)O/N=C(\N)c2cccc([N+](=O)[O-])c2)cc1 | i | i | i | i | i | i | nt | nt | nt
CN1c2ccccc2C(C)(C)C12C=Nc1c(ccc3ccccc13)O2 (stereo not given) | i | i | 166 | i | i | i | 150 | i | i
Cn1c(O)c(N=Nc2nc(-c3ccccc3)cs2)c2ccccc21 | i | i | 147 | i | i | i | 159 | i | i
COc1ccc(C)cc1NCC(=O)Nc1ccc(C(C)(C)C)cc1 | i | i | i | i | i | i | nt | nt | nt
CC(=O)n1cc(Nc2ccc([N+](=O)[O-])cc2)c2ccccc21 | i | i | 141 | i | i | i | 137 | i | i
O=c1oc2ccccc2c(Nc2cc3ccccc3cc2O)c1[N+](=O)[O-] | i | i | 141 | i | i | i | 171 | i | i
COc1ccc(NC(=S)Nc2ccc(S(=O)(=O)N3CCOCC3)cc2)c(OC)c1 | i | i | i | i | i | i | nt | nt | nt
O=C(Cn1c(C(F)(F)F)nc2ccccc21)OCC(=O)c1c[nH]c2ccccc12 | i | i | 138 | i | i | i | i | i | i
COc1ccc2cc(C(=O)NCc3ccccc3)c(=Nc3ccc(C(=O)O)cc3)oc2c1 | i | i | i | i | i | i | nt | nt | nt
COc1ccc(C(=O)NCC(=O)OCC(=O)c2ccc3c(c2)NC(=O)CO3)cc1OC | i | i | i | i | i | i | nt | nt | nt
CC(=O)c1c(C)[nH]c(C2=NNC(=NC(C)(C)C)SC2)c1C | i | i | i | i | i | i | nt | nt | nt
Cc1cc(N2CCOCC2)ccc1/C=C1\SC(=O)N(C(C)C)C1=O | i | i | i | i | i | i | nt | nt | nt

Screening data deposited in PubChem BioAssay by several laboratories.
